# The source made the active and inactive calls. No cut-off for these calls is given here.
# What was measured:
# LNCaP = experiment: Antiproliferative activity against human LNCAP cells after 96 hrs by MTT assay; type: functional, cell-based
# [1] = Antiproliferative activity against human PC3 cells after 96 hrs by MTT assay; type: functional, cell-based; conditions: PC-3, 96 h
# [2] = target: T1, Serine/threonine-protein kinase pim-1 (Homo sapiens, UniProt P11309); experiment: Inhibition of Pim 1 (unknown origin) after 50 mins by HTRF method
# PC-3 = experiment: Effect on PIM1 expression in human PC3 cells at 5 to 20 uM after 24 hrs by western blot analysis; type: functional, cell-based
# In short: (§1)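 PC-3 cells were exposed for 24 h to the test compound at 0, 5, 10 or 20 μM, with DMSO as the negative control and a reference Pim-1 inhibitor at 10 μM. Lysates were analysed by western blot for BAD phospho-Ser112, 4E-BP1 phospho-Thr37/46, c-Myc and total Pim-1.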
# [3] = target: T1, Serine/threonine-protein kinase pim-1; experiment: Inhibition of Pim1 in human PC3 cells assessed as decrease in BAD phosphorylation at Ser112 residue after 24 hrs by western blot analysis; type: cell-based; conditions: PC-3; in short: as §1
# [4] = target: T1, Serine/threonine-protein kinase pim-1; experiment: Inhibition of Pim1 in human PC3 cells assessed as decrease in 4E-BP1 phosphorylation at Thr37/46 residue after 24 hrs by western blot analysis; type: cell-based; conditions: PC-3; in short: as §1
# [5] = target: T1, Serine/threonine-protein kinase pim-1; experiment: Inhibition of Pim1 in human PC3 cells assessed as decrease in c-Myc level at 5 to 20 uM after 24 hrs by western blot analysis; type: cell-based; conditions: PC-3; in short: as §1
# [6] = target: T1, Serine/threonine-protein kinase pim-1; conditions: PC-3, 10 uM
# [7] = target: T1, Serine/threonine-protein kinase pim-1; conditions: PC-3, 10 uM; remark: listed apart in the source
# [8] = target: T1, Serine/threonine-protein kinase pim-1; conditions: PC-3, 10 uM; remark: listed apart in the source
Compound,IC50 (LNCaP) [µM],IC50 [2] [µM],IC50 [1] [µM],also measured
FC(F)(F)Oc1cccc(Nc2nnnc3ccc(Cl)nc23)c1,8.62,> 10,5.99,
CCOc1ccc2nnnc(Nc3cccc(OC(F)(F)F)c3)c2n1,> 100,> 10,> 100,
CC(C)(C)OC(=O)N1CCC(CNc2ccc3nnnc(Nc4cccc(OC(F)(F)F)c4)c3n2)CC1,> 100,> 10,> 100,
FC(F)(F)Oc1cccc(Nc2nnnc3ccc(N4CCCC4)nc23)c1,> 100,> 10,> 100,
CCCCOc1ccc2nnnc(Nc3cccc(OC(F)(F)F)c3)c2n1,,> 10,,
FC(F)(F)Oc1cccc(Nc2nnnc3ccc(N4CCC(N5CCCCC5)CC4)nc23)c1,4.9,2.47,5.58,
CC1CCN(c2ccc3nnnc(Nc4cccc(OC(F)(F)F)c4)c3n2)CC1,,> 10,,
CN1CCC(CNc2ccc3ncc(-c4cccc(OC(F)(F)F)c4)n3n2)CC1 [SGI-1776],6.85,,4.86,inhibition [6]: Active; inhibition [7]: Active; inhibition [8]: Active

# Further compounds by falling IC50 [2], results first:
IC50 (LNCaP) [µM],IC50 [2] [µM],Compound,IC50 [1] [µM],also measured
42.9,2.1,OCCNc1ccc2nnnc(Nc3cccc(OC(F)(F)F)c3)c2n1,> 100,
14.3,2.04,CCN1CCN(c2ccc3nnnc(Nc4cccc(OC(F)(F)F)c4)c3n2)CC1,16.9,
,2.02,COc1ccc2nnnc(Nc3cccc(OC(F)(F)F)c3)c2n1,,
17.3,1.87,CN1CCC(CNc2ccc3nnnc(Nc4cccc(OC(F)(F)F)c4)c3n2)CC1,15.8,
31,1.45,FC(F)(F)Oc1cccc(Nc2nnnc3ccc(N4CCOCC4)nc23)c1,41,
,1.31,CC1CCCCN1c1ccc2nnnc(Nc3cccc(OC(F)(F)F)c3)c2n1 (stereo not given),,
10.7,1.08,CC(C)N1CCN(c2ccc3nnnc(Nc4cccc(OC(F)(F)F)c4)c3n2)CC1,13.8,
10.7,1.05,FC(F)(F)Oc1cccc(Nc2nnnc3ccc(N4CCC(N5CCCC5)CC4)nc23)c1,8.16,Activity (PC-3): inactive; inhibition [3]: Dose-dependent effect; inhibition [4]: Dose-dependent effect; inhibition [5]: Active
11.5,0.8,FC(F)(F)Oc1cccc(Nc2nnnc3ccc(NCC4CCNCC4)nc23)c1,8.32,
8.51,0.69,FC(F)(F)Oc1cccc(Nc2nnnc3ccc(N4CCNCC4)nc23)c1,11.5,
20.3,0.6,CN1CCN(c2ccc3nnnc(Nc4cccc(OC(F)(F)F)c4)c3n2)CC1,24,

# From ChEMBL document CHEMBL3763084, “Design and synthesis of substituted pyrido[3,2-d]-1,2,3-triazines as potential Pim-1 inhibitors” (Bioorg Med Chem Lett, 2016)
